Measurements published in publication PMC7825275 (Cancer chemotherapy and pharmacology, 2019).

Assays:
patients = details: out of 35 patients enrolled, with oral daily cyclophosphamide; cited from earlier work
[1] = Reported veliparib half-life; assay type: in vivo, human; details: for a 6.1 h half-life
[2] = system: previously untreated non-small cell lung cancer; details: with carboplatin (AUC=6) plus paclitaxel (200 mg/m^2), Japanese patients; cited from earlier work
[3] = system: advanced solid malignancies; assay: Tumor response by RECIST 1.0, veliparib with carboplatin and paclitaxel; assay type: in vivo, human
Summary of the method: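 Tumor response followed RECIST 1.0 on CT or MRI. Scans were done every 2 cycles; for the first 46 subjects, the first scan was after cycle 3 and then every 2 cycles. Oral veliparib was given twice daily on days 1–7, with IV carboplatin/paclitaxel, in 21-day cycles, up to 6 cycles recommended.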

[4] = system: patients with advanced solid tumors; assay type: in vivo, human
Summary of the method: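 Standard 3+3 escalation with modified Fibonacci steps. Oral veliparib was given every 12 h on days 1–7 of 21-day cycles, with IV carboplatin/paclitaxel on day 3. For the first 46 patients, cycle 1 was chemotherapy alone and DLT was scored in cycle 2; afterwards all three agents were given in cycle 1, which was the DLT cycle. Growth factors were barred in cycles 1–2. MTD was the highest dose with ≤1/6 DLTs.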

[5] = Adenoid cystic of lung, 1 evaluable, with carboplatin and paclitaxel
[6] = Adrenalcortical carcinoma, 1 evaluable, with carboplatin and paclitaxel
[7] = All Patients, 67 evaluable, with carboplatin and paclitaxel
[8] = Ampulla of Vater, 1 evaluable, with carboplatin and paclitaxel
[9] = Bladder, 6 evaluable, with carboplatin and paclitaxel
[10] = Breast, 13 evaluable, with carboplatin and paclitaxel
[11] = Carcinoma of unknown origin, 3 evaluable, with carboplatin and paclitaxel
[12] = Cervix, 1 evaluable, with carboplatin and paclitaxel
[13] = Cholangiocarcinoma, 2 evaluable, with carboplatin and paclitaxel
[14] = Esophageal, 2 evaluable, with carboplatin and paclitaxel
[15] = Head & Neck, 8 evaluable, with carboplatin and paclitaxel
[16] = Level 1: veliparib 10 mg BID, carboplatin AUC 6, paclitaxel 150 mg/m^2, 5 evaluable
[17] = Level 4: veliparib 40 mg BID, carboplatin AUC 6, paclitaxel 175 mg/m^2, 3 evaluable
[18] = Level 5: veliparib 40 mg BID, carboplatin AUC 6, paclitaxel 200 mg/m^2, 12 evaluable
[19] = Level 7B: veliparib 100 mg BID, carboplatin AUC 6, paclitaxel 200 mg/m^2, 14 evaluable
[20] = Level 8: veliparib 120 mg BID, carboplatin AUC 6, paclitaxel 200 mg/m^2, 8 evaluable
[21] = Lung, 16 evaluable, with carboplatin and paclitaxel
[22] = Melanoma, 9 evaluable, with carboplatin and paclitaxel
[23] = Myxoid chondrosarcoma, 1 evaluable, with carboplatin and paclitaxel
[24] = Prostate, 1 evaluable, with carboplatin and paclitaxel
[25] = Stomach, 1 evaluable, with carboplatin and paclitaxel
[26] = Uterine, 1 evaluable, with carboplatin and paclitaxel

C[C@]1(c2nc3c(C(N)=O)cccc3[nH]2)CCCN1 [veliparib]
partial responses (patients): seven | expected accumulation ratio by day 3 based on reported half-life [1]: 1.34 | MTD, veliparib dose [2]: 120 mg | CR [3, 5]: 0 | ORR [3, 5]: 0/1 (0%) | PD [3, 5]: 0 | PR [3, 5]: 0 | CR [3, 6]: 0 | ORR [3, 6]: 0/1 (0%) | PD [3, 6]: 1 | PR [3, 6]: 0 | CR [3, 7]: 5 | ORR [3, 7]: 27/67 (40%) | PD [3, 7]: 8 | CR [3, 8]: 0 | ORR [3, 8]: 0/1 (0%) | PD [3, 8]: 0 | PR [3, 8]: 0 | CR [3, 9]: 1 | ORR [3, 9]: 3/6 (50%) | PD [3, 9]: 1 | PR [3, 9]: 2 | CR [3, 10]: 3 | ORR [3, 10]: 9/13 (69%) | PD [3, 10]: 2 | PR [3, 10]: 6 | CR [3, 11]: 0 | ORR [3, 11]: 1/3 (33%) | PD [3, 11]: 0 | PR [3, 11]: 1 | CR [3, 12]: 0 | ORR [3, 12]: 0/1 (0%) | PD [3, 12]: 1 | PR [3, 12]: 0 | CR [3, 13]: 0 | ORR [3, 13]: 0/2 (0%) | PD [3, 13]: 0 | PR [3, 13]: 0 | CR [3, 14]: 0 | ORR [3, 14]: 0/2 (0%) | PD [3, 14]: 0 | PR [3, 14]: 0 | CR [3, 15]: 0 | ORR [3, 15]: 3/8 (38%) | PD [3, 15]: 0 | PR [3, 15]: 3 | CR [3, 16]: 0 | ORR [3, 16]: 2/5 (40%) | PD [3, 16]: 1 | PR [3, 16]: 2 | CR [3, 17]: 0 | ORR [3, 17]: 1/3 (33%) | PD [3, 17]: 0 | PR [3, 17]: 1 | CR [3, 18]: 2 | ORR [3, 18]: 6/12 (50%) | PD [3, 18]: 1 | PR [3, 18]: 4 | CR [3, 19]: 0 | ORR [3, 19]: 3/14 (21%) | PD [3, 19]: 3 | PR [3, 19]: 3 | CR [3, 20]: 0 | ORR [3, 20]: 4/8 (50%) | PD [3, 20]: 1 | PR [3, 20]: 4 | CR [3, 21]: 1 | ORR [3, 21]: 7/16 (44%) | PD [3, 21]: 2 | PR [3, 21]: 6 | CR [3, 22]: 0 | ORR [3, 22]: 1/9 (11%) | PD [3, 22]: 1 | PR [3, 22]: 1 | CR [3, 23]: 0 | ORR [3, 23]: 0/1 (0%) | PD [3, 23]: 0 | PR [3, 23]: 0 | CR [3, 24]: 0 | ORR [3, 24]: 1/1 (100%) | PD [3, 24]: 0 | PR [3, 24]: 1 | CR [3, 25]: 0 | ORR [3, 25]: 1/1 (100%) | PD [3, 25]: 0 | PR [3, 25]: 1 | CR [3, 26]: 0 | ORR [3, 26]: 1/1 (100%) | PD [3, 26]: 0 | PR [3, 26]: 1 | patients with dose-limiting toxicities during DLT observation cycle ([4]; all dose levels): 8 patients | DLTs at dose level 7 ([4]; veliparib 80 mg bid): 1/6 | DLTs at the MAD, patients with DLT of evaluable patients ([4]; veliparib 120 mg BID, paclitaxel 200 mg/m^2, carboplatin AUC 6, febrile neutropenia, hyponatremia): 2 of 7 | maximum administered dose (MAD), veliparib dose ([4]; with paclitaxel 200 mg/m^2 and carboplatin AUC 6 (dose level 8)): 120 mg BID
